From ChEMBL document CHEMBL4038313, “Expanding the Antiviral Spectrum of 3-Fluoro-2-(phosphonomethoxy)propyl Acyclic Nucleoside Phosphonates: Diamyl Aspartate Amidate Prodrugs” (J Med Chem, 2017)
pEC50, pIC50: −log10 of the molar value.

Experiments:
[1] = Cytotoxicity against human PHA-stimulated PBMC assessed as cell viability by tetrazolium dye assay; assay type: cell-based
[2] = Selectivity index, ratio of CC50 for human PHA-stimulated PBMCs to IC50 for CCR5 tropic HIV1 BaL infected in human PHA-stimulated PBMC
[3] = Selectivity index, ratio of CC50 for human TZM-bl cells to EC50 for CXCR4-tropic HIV-1 NL4-3 infected in human TZM-bl cells; assay type: toxicity, cell-based; conditions: read-out: Ratio CC50/EC50
[4] = system: Human immunodeficiency virus 1; assay: Antiviral activity against CXCR4-tropic HIV-1 NL4-3 infected in human TZM-bl cells assessed as inhibition of virus-induced cytopathic effect preincubated with cells for 30 mins followed by viral infection measured after 48 hrs in presence of p-24 HIV-1 Ag by luciferase reporter gene assay; assay type: functional, cell-based; conditions: Human immunodeficiency virus 1, NL4-3, TZM-bl
Method in brief: (§1)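 TZM-bl cells, 1 × 10^4 per well in DMEM with 10% FBS and 10 mM […], incubated 30 min at 37 °C with compound. Then HIV-1 NL4.3 (X4) or BaL (R5) added at 100 pg p24 Ag per well. After 48 h, cells lysed with luciferase substrate. Tat-induced luminescence read after 10 min dark incubation as a measure of replication.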

[5] = Cytotoxicity against human MT4 cells assessed as reduction in cell viability after 6 days by XTT tetrazolium dye-based assay
Method in brief: (§2)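 MT-4 cells, 1 × 10^4 per well, given compound dilutions and wild-type NL4-3 or K65R NL4-3. Virus titred to give 85–95% cell killing at day 6. Incubated 6 days at 37 °C, 5% CO2. Viability read by XTT at 450/650 nm. EC50 from CPE reduction and toxicity from uninfected drug wells, by four-parameter fit. Fold change is K65R EC50 over wild-type EC50.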

[6] = system: Human immunodeficiency virus 1; assay: Antiviral activity against tenofovir-resistant CXCR4-tropic HIV-1 NL4-3 harboring reverse transcriptase K65R mutant infected in human MT4 cells assessed as inhibition of viral replication inhibition of virus-induced cytopathic effect after 6 days by XTT dye based assay; assay type: functional, cell-based; conditions: Human immunodeficiency virus 1, NL4-3, MT4, 144 h; method in brief: as §2
[7] = system: Human immunodeficiency virus 1; assay: Antiviral activity against CXCR4-tropic HIV-1 NL4-3 infected in human MT4 cells assessed as inhibition of virus-induced cytopathic effect after 6 days by XTT dye based assay; assay type: functional, cell-based; conditions: Human immunodeficiency virus 1, NL4-3, MT4, 144 h; method in brief: as §2
[8] = Selectivity index, ratio of CC50 for human PHA-stimulated PBMC to IC50 for CXCR4-tropic HIV-1 NL4-3 infected in human PHA-stimulated PBMC
[9] = system: Human immunodeficiency virus 1; assay: (§3) Antiviral activity against CXCR4-tropic HIV-1 NL4-3 infected in human PHA-stimulated PBMC assessed as inhibition of viral replication by measuring reduction in p24 antigen production preincubated with cells for 30 mins followed by viral infection measured on day 10 post infection in presence of IL-2 by ELISA; assay type: functional; conditions: Human immunodeficiency virus 1, NL4-3
Method in brief: (§4)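 PBMCs stimulated with 2 μg/mL PHA for 3 days at 37 °C, then 5 × 10^5 cells/ml preincubated 30 min at 37 °C with serial compound dilutions plus 2 ng/mL IL-2. Infected with 1500 pg/well HIV-1 BaL or 500 pg/well other isolates. IL-2 re-added on days 3 and 6. Supernatant p24 Ag measured by ELISA at day 10. EC50 is 50% inhibition of replication.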

[10] = system: Human immunodeficiency virus 1; assay: Antiviral activity against CCR5 tropic HIV1 BaL infected in human TZM-bl cells assessed as inhibition of virus-induced cytopathic effect preincubated with cells for 30 mins followed by viral infection measured after 48 hrs in presence of p-24 HIV-1 Ag by luciferase reporter gene assay; assay type: functional, cell-based; conditions: Human immunodeficiency virus 1, BaL; method in brief: as §1
[11] = Cytotoxicity against human TZM-bl cells assessed as cell viability by tetrazolium dye assay; assay type: cell-based
[12] = system: Human immunodeficiency virus 1; assay: as §3, with “CCR5 tropic HIV1 BaL” for “CXCR4-tropic HIV-1 NL4-3”; assay type: functional; conditions: Human immunodeficiency virus 1, BaL; method in brief: as §4
[13] = system: Human immunodeficiency virus 1; assay: Selectivity ratio of EC50 for tenofovir-resistant CXCR4-tropic HIV-1 NL4-3 harboring reverse transcriptase K65R mutant infected in human MT4 cells to EC50 for CXCR4-tropic HIV-1 NL4-3 infected in human MT4 cells; assay type: functional; method in brief: as §2
[14] = Selectivity index, ratio of CC50 for human TZM-bl cells to EC50 for CCR5 tropic HIV1 BaL infected in human TZM-bl cells; assay type: toxicity, cell-based; conditions: read-out: Ratio CC50/EC50
[15] = Cytotoxic activity against HEL cells assessed as reduction in cell proliferation after 3 days by coulter counting method; assay type: cell-based; conditions: human
Method in brief: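 HEL cells seeded at 5 × 10^3/well, grown 24 h, then given compound for 3 days at 37 °C. Cell number counted by Coulter counter. CC50 is 50% reduction of proliferation relative to untreated controls, read from graphic plots.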

[16] = Selectivity index, ratio of CC50 for HepG2.2.15 cells to EC50 for HBV ayw1 infected in human HepG2(2.2.15) cells assessed as reduction in viral replication by measuring extracellular viral DNA copy
Method in brief: (§5)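 HepG2.2.15 cells (two copies of HBV ayw1 genome), 1.5 × 10^4/well in DMEM with 2% FBS and 380 μg/mL G418. After 16–24 h, compound added in triplicate, medium with compound renewed at day 3. Supernatant collected at day 6, Pronase-treated, and extracellular HBV DNA measured by TaqMan qPCR (precore/core) against an HBV DNA standard curve. EC50/EC90 derived; CC50 by MTS uptake.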

[17] = system: Hepatitis B virus; assay: Antiviral activity against HBV ayw1 infected in human HepG2(2.2.15) cells assessed as reduction in viral replication by measuring extracellular viral DNA copy number after 6 days by real-time qPCR method; assay type: functional, cell-based; conditions: ayw1, HepG2 2.2.15, 144 h; method in brief: as §5
[18] = system: Human alphaherpesvirus 3; assay: Antiviral activity against thymidine kinase expressing Varicella-Zoster virus Oka strain assessed as inhibition of plaque formation; assay type: functional; conditions: Human alphaherpesvirus 3, strain Oka vaccine
Method in brief: (§6)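 HEL fibroblast monolayers inoculated with 100 CCID50 HCMV (AD-169, Davis) or 20 PFU VZV (TK+ Oka, TK− 07-1). Adsorbed 1–2 h, inoculum removed, then incubated with compound dilutions. HCMV cytopathicity or VZV plaques scored once untreated infected controls reached completion. EC50 is 50% reduction. SI is CC50/EC50, and the potency ratio is the ratio of EC50s.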

[19] = Half life in human liver microsomes at 0.1 uM in presence of NADPH by HPLC-MS/MS method; assay type: ADME, microsome
Method in brief: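 Pooled human liver microsomes preincubated 10 min at 37 °C with an NADPH-regenerating system (1 mM NADP, 5 mM G6P, G6PDH) in pH 7.4 phosphate with 3 mM MgCl2 and 1 mM EDTA. Compound added at final 0.1 μM and sampled at 0–60 min into acetonitrile/methanol. Analysed by HPLC-MS/MS, mean of two experiments.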

[20] = Cytotoxic activity against HEL cells assessed as alteration of cell morphology after 3 days by microscopic method; assay type: cell-based; conditions: human
Method in brief: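 HEL cells with compound; MCC is the lowest concentration giving microscopically detectable alteration of cell morphology.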

[21] = Half life in human plasma at 1 uM by HPLC-MS/MS method; assay type: ADME, cell-free
Method in brief: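 Human plasma preincubated 10 min with pH 7.4 phosphate buffer at 37 °C. Compound added at final 1 μM and sampled at 0, 0.5, 1, 1.5 and 2 h into acetonitrile. Centrifuged and analysed by HPLC-MS/MS. t1/2 is the mean of two experiments.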

[22] = Selectivity index, ratio of CC50 for human HEL cells to EC50 for HCMV Davis strain; method in brief: as §6
[23] = system: Human betaherpesvirus 5; assay: Antiviral activity against HCMV Davis strain infected in HEL cells assessed as inhibition of virus-induced cytopathic effect; assay type: functional, cell-based; conditions: Human betaherpesvirus 5, Davis; method in brief: as §6
[24] = Cytotoxicity against human HepG2.2.15 cells assessed as cell viability by tetrazolium dye uptake assay; assay type: cell-based, HepG2 2.2.15
Method in brief: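 HepG2.2.15 cells (two integrated copies of HBV ayw1 genome) were seeded at 1.5 × 10^4 cells/well in DMEM with 2% FBS, 380 μg/mL G418, glutamine, antibiotics and nonessential amino acids. After 16−24 h, medium with various compound concentrations was added in triplicate and renewed on day 3. After 6 days of treatment, viability was read by MTS uptake and CC50 was calculated.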

[25] = system: Human alphaherpesvirus 3; assay: Antiviral activity against thymidine kinase deficient Varicella-Zoster virus 07-1 infected in HEL cells assessed as inhibition of plaque formation; assay type: functional, cell-based; conditions: Human alphaherpesvirus 3, 07-1, HEL; method in brief: as §6
[26] = Selectivity index, ratio of CC50 for human HEL cells to EC50 for HCMV AD-169 strain; method in brief: as §6
[27] = system: Human betaherpesvirus 5; assay: Antiviral activity against Human cytomegalovirus AD169 infected in HEL cells assessed as inhibition of virus-induced cytopathic effect; assay type: functional, cell-based; conditions: Human betaherpesvirus 5, AD169, HEL; method in brief: as §6
[28] = system: Human immunodeficiency virus 1; assay: Antiviral activity against HIV-1 infected in human MT4 cells measured on day 5 post-infection by trypan blue dye staining-based method; assay type: functional, cell-based; conditions: Human immunodeficiency virus 1, MT4, 120 h
[29] = system: Human immunodeficiency virus 2; assay: Antiviral activity against HIV-2 infected in human MT4 cells measured on day 5 post-infection by trypan blue dye staining-based method; assay type: functional, cell-based; conditions: Human immunodeficiency virus 2, MT4, 120 h
[30] = system: Hepatitis B virus; assay: Antiviral activity against HBV ayw1 infected in human HepG2(2.2.15) cells assessed as reduction in viral replication by measuring intracellular viral DNA copy number after 6 days byr by real-time qPCR assay; assay type: functional, cell-based; conditions: ayw1, HepG2 2.2.15, 144 h
Method in brief: (§7)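 Run as the HepG2.2.15 6-day assay (triplicate compound, medium with compound renewed at day 3). At the end, total intracellular DNA was isolated from the cells and HBV DNA copy number measured by TaqMan qPCR. EC50/EC90 derived; SI is CC50/EC50.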

[31] = Selectivity index, ratio of CC50 for HepG2.2.15 cells to EC50 for HBV ayw1 infected in human HepG2(2.2.15) cells assessed as reduction in viral replication by measuring intracellular viral DNA copy; method in brief: as §7

| SMILES | CC50 [1] [nM] | Ratio CC50/IC50 [2] | selectivity ratio [3] | pEC50 [4] | CC50 at 144 h [5] [nM] | pEC50 [6] | pEC50 [7] | Ratio CC50/IC50 [8] | pIC50 [9] | pEC50 [10] | CC50 [11] [nM] | pIC50 [12] | Ratio EC50 [13] | selectivity ratio [14] | Ratio CC50/EC50 [16] | pEC50 [17] | EC90 [17] [nM] | CC50 [24] [nM] | further results |
| --- | --- | --- | --- | --- | --- | --- | --- | --- | --- | --- | --- | --- | --- | --- | --- | --- | --- | --- | --- |
| C[C@H](Cn1cnc2c(N)ncnc21)OCP(=O)(O)O [TENOFOVIR ANHYDROUS] | > 25000 | >18 | > 25 | 5.40 | > 20000 | 7.00 | > 7.22 | >66 | 6.42 | 5.16 | > 100000 | 5.85 | >16.7 | > 14 | – | – | – | – | – |
| CC(C)OC(=O)OCOP(=O)(CO[C@H](C)Cn1cnc2c(N)ncnc21)OCOC(=O)OC(C)C.O=C(O)/C=C/C(=O)O [TENOFOVIR DISOPROXIL FUMARATE] | 14600 | 66 | – | – | > 20000 | 4.95 | – | 182 | 7.10 | – | – | 6.66 | 2.3 | – | – | – | – | – | – |
| CCCCCOC(=O)C[C@H](NP(=O)(CO[C@@H](CF)Cn1cnc2c(=O)[nH]c(N)nc21)Oc1ccccc1)C(=O)OCCCCC (some centres undefined) | 9310 | 55 | > 1370 | 7.14 | > 1000 | 7.10 | 8.00 | 466 | 7.70 | 7.22 | > 100000 | 6.77 | 8 | > 1670 | >5000 | 7.70 | 620 | > 100000 | CC50 at 72 h [15]: 10200 nM; pEC50 [18]: 6.05; half-life at 0.1 µM [19]: 2 min; MCC at 72 h [20]: 153 µM; half-life at 1 µM [21]: 73 min; Ratio CC50/EC50 [22]: <10; pEC50 [23]: 5.70; pEC50 [25]: 6.96; Ratio CC50/EC50 [26]: <10; pEC50 [27]: 5.35 |
| Nc1nc2c(ncn2CC(CF)OCP(=O)(O)O)c(=O)[nH]1 (centres undefined) | – | – | – | – | – | – | – | – | – | – | – | – | – | – | – | – | – | – | pEC50 [28]: 5.30; pEC50 [29]: 5.30 |
| C=C1[C@H](CO)[C@@H](O)C[C@@H]1n1cnc2c(=O)[nH]c(N)nc21.O [ENTECAVIR] | – | – | – | – | – | – | – | – | – | – | – | – | – | – | >2381 | > 8.00 | > 1000 | > 1000 | pEC50 [30]: 9.46; EC90 [30]: > 1000 nM; Ratio CC50/EC50 [31]: >2857 |
